Legend:
[1] = Plasma pharmacokinetics in DTC expansion cohort; assay type: in vivo, human; conditions: steady-state trough
Outline: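 Oral once-daily dosing in patients, 28-day cycles. The VEGFR inhibitor was profiled over 0–24 h after the first dose (C1D1). Troughs for both drugs were taken on C1D15 and at the second biopsy (C2D1 ± 48 h). Plasma was acetonitrile-extracted and run by positive-ESI LC-MS/MS: MEK inhibitor range 1–200 ng/mL; VEGFR inhibitor range 0.010–1 μg/mL, with 1:100 dilution up to 100 μg/mL. Noncompartmental analysis: Cmax observed, AUC by linear trapezoidal rule, Css,min averaged from both troughs.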

[2] = system: thyroid cancer cell lines and xenograft models; conditions: preclinical studies in DTC; cited from earlier work
[3] = system: progressive radioiodine refractory DTC; conditions: cited from earlier work
[4] = system: DTC; conditions: study of 20 patients; cited from earlier work

CC(=O)Nc1cccc(-n2c(=O)n(C3CC3)c(=O)c3c(Nc4ccc(I)cc4F)n(C)c(=O)c(C)c32)c1 [trametinib]
Css,min ([1]; trametinib 2 mg with pazopanib 800 mg daily): 18.7 ± 6.6 ng/mL

Cc1ccc(Nc2nccc(N(C)c3ccc4c(C)n(C)nc4c3)n2)cc1S(N)(=O)=O [pazopanib]
effect on p-ERK [2]: paradoxical upregulation of p-ERK
Css,min ([1]; pazopanib 800 mg with trametinib 2 mg daily): 33800 ± 17300 ng/mL
PR rate, papillary thyroid cancer ([3]; 5/11 patients as printed): 33%
PR rate, follicular thyroid cancer ([3]; 8/11): 73%
RECIST partial response (PR) rate ([3]; single-agent pazopanib, DTC overall): 49%
median PFS ([3]; single-agent pazopanib): 360 days

Cn1cnc2c(F)c(Nc3ccc(Br)cc3Cl)c(C(=O)NOCCO)cc21 [Selumetinib]
PRs, patients [4]: five
stable disease, patients [4]: three
